According to ChEMBL document CHEMBL5058577, “EUbOPEN Chemogenomics Library 2 (Multiplex)” (2022):

Tested on: Fibroblast
Assay: Multiplex assay against human fibroblast
Assay type: toxicity, cell-based
How it was run: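 Live cells were stained at seeding with Hoechst33342, BioTracker Green Microtubule Cytoskeleton Dye, MitoTracker Red and Annexin V Alexa Fluor 680, then imaged on a CQ1 microscope at 37°C and 5% CO2 after compound addition. CellPathfinder machine-learning gating split cells into Hoechst high-intensity objects or normal cells. Normal cells were split into healthy, pyknosed or fragmented nuclei, and pyknosed cells into mitotic or apoptotic. Tubulin, mitochondrial-mass and membrane-permeability phenotypes are per cents of healthy-nucleus cells.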

[1] = 12 h, 1 µM, compound concentration 1 uM, replicate 1
[2] = 12 h, 1 µM, compound concentration 1 uM, replicate 2
[3] = 12 h, 10 µM, compound concentration 10 uM, replicate 1
[4] = 12 h, 10 µM, compound concentration 10 uM, replicate 2
[5] = 24 h, 1 µM, compound concentration 1 uM, replicate 1
[6] = 24 h, 1 µM, compound concentration 1 uM, replicate 2
[7] = 24 h, 10 µM, compound concentration 10 uM, replicate 1
[8] = 24 h, 10 µM, compound concentration 10 uM, replicate 2
[9] = 48 h, 1 µM, compound concentration 1 uM, replicate 1
[10] = 48 h, 1 µM, compound concentration 1 uM, replicate 2
[11] = 48 h, 10 µM, compound concentration 10 uM, replicate 1
[12] = 48 h, 10 µM, compound concentration 10 uM, replicate 2

## COc1ccc2c(c1OCc1ccccc1)C[C@@H](C(=O)O)N(C(=O)C(c1ccccc1)c1ccccc1)C2 [OLODANRIGAN]
[1]
  Population Apoptotic (%): 46%
  Population Fragmented Nuclei (%): 17%
  Population Healthy Nuclei (%): 63%
  Population Hoechst High Intensity Objects (%): 7%
  Population Membrane Permeable-Phenotype (%): 1%
  Population Mitochondria Different-Phenotype (%): 2%
  Population Mitotic Cells (%): 53%
  Population Normal (%): 92%
  Population Pyknosed Nuclei (%): 19%
  Population Tubulin-Different-Phenotype (%): 29%
  Total Cell Count: 157
[2]
  Population Apoptotic (%): 38%
  Population Fragmented Nuclei (%): 21%
  Population Healthy Nuclei (%): 50%
  Population Hoechst High Intensity Objects (%): 1%
  Population Membrane Permeable-Phenotype (%): 9%
  Population Mitochondria Different-Phenotype (%): 5%
  Population Mitotic Cells (%): 61%
  Population Normal (%): 98%
  Population Pyknosed Nuclei (%): 27%
  Population Tubulin-Different-Phenotype (%): 57%
  Total Cell Count: 154
[3]
  Population Apoptotic (%): 31%
  Population Fragmented Nuclei (%): 11%
  Population Healthy Nuclei (%): 65%
  Population Hoechst High Intensity Objects (%): 0%
  Population Membrane Permeable-Phenotype (%): 1%
  Population Mitochondria Different-Phenotype (%): 7%
  Population Mitotic Cells (%): 68%
  Population Normal (%): 99%
  Population Pyknosed Nuclei (%): 23%
  Population Tubulin-Different-Phenotype (%): 28%
  Total Cell Count: 140
[4]
  Population Apoptotic (%): 34%
  Population Fragmented Nuclei (%): 18%
  Population Healthy Nuclei (%): 54%
  Population Hoechst High Intensity Objects (%): 5%
  Population Membrane Permeable-Phenotype (%): 6%
  Population Mitotic Cells (%): 65%
  Population Normal (%): 94%
  Population Pyknosed Nuclei (%): 26%
  Population Tubulin-Different-Phenotype (%): 46%
  Total Cell Count: 162
[5]
  Population Apoptotic (%): 65%
  Population Fragmented Nuclei (%): 18%
  Population Healthy Nuclei (%): 66%
  Population Hoechst High Intensity Objects (%): 6%
  Population Membrane Permeable-Phenotype (%): 0%
  Population Mitochondria Different-Phenotype (%): 1%
  Population Mitotic Cells (%): 34%
  Population Normal (%): 93%
  Population Pyknosed Nuclei (%): 15%
  Population Tubulin-Different-Phenotype (%): 26%
  Total Cell Count: 159
[6]
  Population Apoptotic (%): 38%
  Population Fragmented Nuclei (%): 21%
  Population Healthy Nuclei (%): 53%
  Population Hoechst High Intensity Objects (%): 2%
  Population Membrane Permeable-Phenotype (%): 9%
  Population Mitochondria Different-Phenotype (%): 7%
  Population Mitotic Cells (%): 61%
  Population Normal (%): 97%
  Population Pyknosed Nuclei (%): 25%
  Population Tubulin-Different-Phenotype (%): 46%
  Total Cell Count: 146
[7]
  Population Apoptotic (%): 53%
  Population Fragmented Nuclei (%): 10%
  Population Healthy Nuclei (%): 68%
  Population Hoechst High Intensity Objects (%): 2%
  Population Membrane Permeable-Phenotype (%): 1%
  Population Mitochondria Different-Phenotype (%): 3%
  Population Mitotic Cells (%): 46%
  Population Normal (%): 97%
  Population Pyknosed Nuclei (%): 21%
  Population Tubulin-Different-Phenotype (%): 21%
  Total Cell Count: 136
[8]
  Population Apoptotic (%): 58%
  Population Fragmented Nuclei (%): 17%
  Population Healthy Nuclei (%): 62%
  Population Hoechst High Intensity Objects (%): 3%
  Population Membrane Permeable-Phenotype (%): 4%
  Population Mitochondria Different-Phenotype (%): 4%
  Population Mitotic Cells (%): 41%
  Population Normal (%): 96%
  Population Pyknosed Nuclei (%): 19%
  Population Tubulin-Different-Phenotype (%): 50%
  Total Cell Count: 153
[9]
  Population Apoptotic (%): 42%
  Population Fragmented Nuclei (%): 27%
  Population Healthy Nuclei (%): 58%
  Population Hoechst High Intensity Objects (%): 3%
  Population Membrane Permeable-Phenotype (%): 0%
  Population Mitochondria Different-Phenotype (%): 2%
  Population Mitotic Cells (%): 57%
  Population Normal (%): 96%
  Population Pyknosed Nuclei (%): 14%
  Population Tubulin-Different-Phenotype (%): 20%
  Total Cell Count: 154
[10]
  Population Apoptotic (%): 41%
  Population Fragmented Nuclei (%): 31%
  Population Healthy Nuclei (%): 52%
  Population Hoechst High Intensity Objects (%): 1%
  Population Membrane Permeable-Phenotype (%): 1%
  Population Mitochondria Different-Phenotype (%): 4%
  Population Mitotic Cells (%): 58%
  Population Normal (%): 98%
  Population Pyknosed Nuclei (%): 15%
  Population Tubulin-Different-Phenotype (%): 40%
  Total Cell Count: 156
[11]
  Population Apoptotic (%): 57%
  Population Fragmented Nuclei (%): 15%
  Population Healthy Nuclei (%): 69%
  Population Hoechst High Intensity Objects (%): 5%
  Population Membrane Permeable-Phenotype (%): 1%
  Population Mitochondria Different-Phenotype (%): 5%
  Population Mitotic Cells (%): 42%
  Population Normal (%): 94%
  Population Pyknosed Nuclei (%): 15%
  Population Tubulin-Different-Phenotype (%): 27%
  Total Cell Count: 146
[12]
  Population Apoptotic (%): 61%
  Population Fragmented Nuclei (%): 29%
  Population Healthy Nuclei (%): 58%
  Population Hoechst High Intensity Objects (%): 7%
  Population Membrane Permeable-Phenotype (%): 3%
  Population Mitotic Cells (%): 38%
  Population Normal (%): 92%
  Population Pyknosed Nuclei (%): 12%
  Population Tubulin-Different-Phenotype (%): 45%
  Total Cell Count: 163
